# Results from ChEMBL document CHEMBL4270613, “Design, synthesis, biological evaluation and structure-activity relationship of sophoridine derivatives bearing pyrrole or indole scaffold as potential antitumor agents” (Eur J Med Chem, 2018).
# Calls of active or inactive are those of the source. The calls are words filed in the database; no cut-off is given here.
# How the values were obtained:
# HepG2 [1] = assay: Antitumor activity against human HepG2 cells xenografted in nude mouse assessed as tumor growth inhibition at 40 mg/kg for 25 days; format: functional, organism-based
# In short: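 HepG2 xenografts were grown in nude mice and dosed at 40 mg/kg alongside a vehicle group. Tumour volume and body weight were recorded every 2 days. At the end, tumours were excised and weighed. Groups were compared with the vehicle group.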
# CNE = assay: Antiproliferative activity against human CNE1 cells after 72 hrs by MTT assay; format: functional, cell-based
# HeLa = assay: Antiproliferative activity against human HeLa cells after 72 hrs by MTT assay; format: functional, cell-based
# HepG2 [2] = assay: Antiproliferative activity against human HepG2 cells after 72 hrs by MTT assay; format: functional, cell-based; settings: HepG2, 72 h
# HepG2 [3] = assay: Antiproliferative activity against human HepG2 cells after 48 hrs by MTT assay; format: functional, cell-based; settings: HepG2, 48 h
# In short: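 HepG2 exposed to compounds for 48 h; MTT readout; camptothecin positive control; IC50 calculated; mean ± SD of three independent experiments, each in triplicate.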
# SMMC-7721 = assay: Antiproliferative activity against human SMMC7721 cells after 72 hrs by MTT assay; format: functional, cell-based; settings: SMMC-7721, 72 h
# CNE-2 = assay: Antiproliferative activity against human CNE2 cells after 72 hrs by MTT assay; format: functional, cell-based; settings: CNE-2, 72 h
# MCF7 = assay: Antiproliferative activity against human MCF7 cells after 72 hrs by MTT assay; format: functional, cell-based; settings: MCF7, 72 h
# HepG2 [4] = assay: Induction of apoptosis in human HepG2 cells assessed as necrotic cells at 0.75 uM after 24 hrs by Annexin V-FITC/propidium iodide staining based flow cytometry (reference value: 1.18%); format: functional
# In short: (§1)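 HepG2 treated at 0, 0.75, 1.5 and 3 µM for 24 h, then Annexin V-FITC/PI dual staining and quantification by flow cytometry.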
# HepG2 [5] = assay: Induction of apoptosis in human HepG2 cells assessed as early apoptotic cells at 0.75 uM after 24 hrs by Annexin V-FITC/propidium iodide staining based flow cytometry (reference value: 1%); format: functional; in short: as §1
# HepG2 [6] = assay: Upregulation of Bax protein expression in human HepG2 cells after 24 hrs by Western blot analysis; format: functional, cell-based
# In short: (§2)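 HepG2 treated at 0, 0.75, 1.5 and 3 µM for 24 h, then western blot for Bax, Bcl-2 and cleaved caspase-3.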
# HepG2 [7] = assay: Induction of apoptosis in human HepG2 cells assessed as necrotic cells at 1.5 uM after 24 hrs by Annexin V-FITC/propidium iodide staining based flow cytometry (reference value: 1.18%); format: functional; in short: as §1
# HepG2 [8] = assay: Induction of apoptosis in human HepG2 cells assessed as live cells at 3 uM after 24 hrs by Annexin V-FITC/propidium iodide staining based flow cytometry (reference value: 96.2%); format: functional; in short: as §1
# HepG2 [9] = assay: Upregulation of cleaved caspase-3 protein expression in human HepG2 cells at 0.75 to 3 uM after 24 hrs by Western blot analysis; format: functional, cell-based; in short: as §2
# Mus musculus = assay: Toxicity in nude mouse xenografted with human HepG2 cells assessed as change in body weight at 40 mg/kg for 25 days; format: organism-based; settings: in vivo, 600 h
# In short: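 Nude mice bearing HepG2 xenografts dosed at 40 mg/kg against vehicle; body weight and tumor volume measured every 2 days; tumors weighed at end.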
# HepG2 [10] = assay: Induction of apoptosis in human HepG2 cells assessed as early apoptotic cells at 1.5 uM after 24 hrs by Annexin V-FITC/propidium iodide staining based flow cytometry (reference value: 1%); format: functional; in short: as §1
# HepG2 [11] = assay: Downregulation of Bcl2 protein expression in human HepG2 cells after 24 hrs by Western blot analysis; format: functional, cell-based; in short: as §2
# HepG2 [12] = assay: Induction of apoptosis in human HepG2 cells assessed as early apoptotic cells at 3 uM after 24 hrs by Annexin V-FITC/propidium iodide staining based flow cytometry (reference value: 1%); format: functional; in short: as §1
# HepG2 [13] = assay: Induction of apoptosis in human HepG2 cells assessed as late apoptotic cells at 1.5 uM after 24 hrs by Annexin V-FITC/propidium iodide staining based flow cytometry (reference value: 1.6%); format: functional; in short: as §1
# HepG2 [14] = assay: Induction of apoptosis in human HepG2 cells assessed as live cells at 0.75 uM after 24 hrs by Annexin V-FITC/propidium iodide staining based flow cytometry (reference value: 96.2%); format: functional; in short: as §1
# HepG2 [15] = assay: Induction of apoptosis in human HepG2 cells assessed as live cells at 1.5 uM after 24 hrs by Annexin V-FITC/propidium iodide staining based flow cytometry (reference value: 96.2%); format: functional; in short: as §1
# HepG2 [16] = assay: Induction of apoptosis in human HepG2 cells assessed as late apoptotic cells at 3 uM after 24 hrs by Annexin V-FITC/propidium iodide staining based flow cytometry (reference value: 1.6%); format: functional; in short: as §1
# HepG2 [17] = assay: Induction of apoptosis in human HepG2 cells after 24 hrs by Annexin V-FITC/propidium iodide staining based flow cytometry; format: functional, cell-based; in short: as §1
# HepG2 [18] = assay: Induction of apoptosis in human HepG2 cells assessed as late apoptotic cells at 0.75 uM after 24 hrs by Annexin V-FITC/propidium iodide staining based flow cytometry (reference value: 1.6%); format: functional; in short: as §1
# HepG2 [19] = assay: Induction of apoptosis in human HepG2 cells assessed as necrotic cells at 3 uM after 24 hrs by Annexin V-FITC/propidium iodide staining based flow cytometry (reference value: 1.18%); format: functional; in short: as §1
# [20] = biological target: T1, DNA topoisomerase 1 (Homo sapiens) (UniProt P11387); assay: Inhibition of recombinant human topoisomerase-1 using supercoiled pBR322 DNA as substrate after 45 mins by ethidium bromide staining based gel electrophoresis method
# T1 sequence (whole entry): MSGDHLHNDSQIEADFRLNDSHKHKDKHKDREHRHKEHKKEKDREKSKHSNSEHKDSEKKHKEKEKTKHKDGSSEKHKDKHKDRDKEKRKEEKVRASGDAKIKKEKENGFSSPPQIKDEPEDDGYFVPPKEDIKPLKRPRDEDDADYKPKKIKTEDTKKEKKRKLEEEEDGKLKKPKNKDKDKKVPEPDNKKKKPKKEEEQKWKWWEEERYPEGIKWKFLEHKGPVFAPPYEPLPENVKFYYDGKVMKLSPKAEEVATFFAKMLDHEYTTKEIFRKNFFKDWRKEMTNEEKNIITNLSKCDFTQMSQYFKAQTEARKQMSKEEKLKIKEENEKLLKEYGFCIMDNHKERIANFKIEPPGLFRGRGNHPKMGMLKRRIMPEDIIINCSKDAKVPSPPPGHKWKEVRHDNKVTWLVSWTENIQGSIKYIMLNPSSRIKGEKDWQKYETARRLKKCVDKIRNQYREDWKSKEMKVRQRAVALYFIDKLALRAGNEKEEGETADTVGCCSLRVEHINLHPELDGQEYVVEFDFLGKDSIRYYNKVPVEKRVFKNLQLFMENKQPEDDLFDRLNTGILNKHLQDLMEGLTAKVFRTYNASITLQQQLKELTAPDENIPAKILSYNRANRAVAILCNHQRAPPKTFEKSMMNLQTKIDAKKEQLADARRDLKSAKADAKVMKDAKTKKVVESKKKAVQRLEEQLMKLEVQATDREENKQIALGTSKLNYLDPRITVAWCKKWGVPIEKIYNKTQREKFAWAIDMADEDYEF
# In short: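 Plasmid relaxation assay: pBR322 DNA with Topo I plus DMSO vehicle, test compound at 1000, 500, 250 or 100 µM, or CPT at 100 µM as control; DNA alone as reference lane; products resolved on gel.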
smiles,measurement,setting,value
O=C1CCC[C@@H]2[C@H]3CCCN4CCC[C@H](CN12)[C@@H]34,TGI,HepG2 [1],inactive
CC[C@@]1(O)C(=O)OCc2c1cc1n(c2=O)Cc2cc3ccccc3nc2-1 [CAMPTOTHECIN],IC50,CNE,340 nM
same,IC50,HeLa,660 nM
same,IC50,HepG2 [2],1360 nM
same,IC50,HepG2 [3],6080 nM
same,IC50,SMMC-7721,1080 nM
same,IC50,CNE-2,980 nM
same,IC50,MCF7,420 nM
COc1ccc2c(c1)c(/C=C1\CC[C@@H]3[C@H]4CCCN5CCC[C@H](CN3C1=O)[C@@H]45)cn2Cc1ccc(OCc2ccccc2)cc1,TGI,HepG2 [1],Active
same,Activity,HepG2 [4],2.58%
same,Activity,HepG2 [5],6.71%
same,Activity,HepG2 [6],Dose-dependent effect
same,IC50,CNE,1890 nM
same,Activity,HepG2 [7],0.94%
same,Activity,HepG2 [8],57%
same,Activity,HepG2 [9],Active
same,Activity,Mus musculus,Non-Toxic
same,Activity,HepG2 [10],9.49%
same,IC50,HeLa,1440 nM
same,Activity,HepG2 [11],Dose-dependent effect
same,Activity,HepG2 [12],33.8%
same,IC50,HepG2 [2],930 nM
same,IC50,HepG2 [3],1960 nM
same,IC50,SMMC-7721,1320 nM
same,Activity,HepG2 [13],11.5%
same,Activity,HepG2 [14],87.6%
same,Activity,HepG2 [15],78%
same,IC50,CNE-2,1240 nM
same,Activity,HepG2 [16],7.69%
same,Activity,HepG2 [17],Dose-dependent effect
same,Activity,HepG2 [18],3.09%
same,Activity,HepG2 [19],1.52%
same,inhibition,[20],Dose-dependent effect
same,IC50,MCF7,940 nM
